ChEMBL document CHEMBL1157150, “Synthesis, structure and antibacterial activity of novel 1-(5-substituted-3-substituted-4,5-dihydropyrazol-1-yl)ethanone oxime ester derivatives” (Bioorg Med Chem, 2008)
Values after ≈ are worked out from the molar mass of the structure shown. Active and inactive are the calls of the source. The calls are words filed in the database; no cut-off is given here.

What was measured:
Pseudomonas fluorescens = assay: Antibacterial activity against Pseudomonas fluorescens ATCC 13525; format: functional
Bacillus subtilis = assay: microbe, parasite or virus in culture; format: functional; conditions: ATCC 6633
Pseudomonas aeruginosa = assay: Antibacterial activity against Pseudomonas aeruginosa ATCC 13525; format: functional, organism-based
Summary of the method: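 Broth microdilution in MH medium with an inoculum of about 10⁵ cfu/mL. Compounds were serially diluted from a DMSO stock and incubated 24 h at 37 °C. MIC was read visually, then confirmed colorimetrically: MTT (2 mg/mL in PBS, pH 7.4) was added for 4–5 h at room temperature, the dye was extracted with isopropanol/5% 1 mol/L HCl for 12 h, and OD was read at 550 nm.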

Staphylococcus aureus = assay: Antibacterial activity against Staphylococcus aureus ATCC 6538; format: functional
Escherichia coli = assay: Antibacterial activity against Escherichia coli ATCC 35218; format: functional
[1] = Inhibition of Escherichia coli DNA gyrase supercoiling activity

| SMILES | MIC (Pseudomonas fluorescens) | MIC (Bacillus subtilis) | MIC (Staphylococcus aureus) | MIC (Escherichia coli) | IC50 [1] | Activity (Pseudomonas aeruginosa) |
| --- | --- | --- | --- | --- | --- | --- |
| C/C(=N/OC(=O)c1ccccc1[N+](=O)[O-])N1N=C(c2ccc(Cl)cc2Cl)CC1c1ccccc1F (stereo unspecified) | 50 µg/mL (≈ 97 µM) | 25 µg/mL (≈ 48.5 µM) | 50 µg/mL (≈ 97 µM) | 50 µg/mL (≈ 97 µM) |  | Active |
| C=CC(=O)O/N=C(/C)N1N=C(c2ccc(Cl)cc2Cl)CC1c1ccccc1F (stereo unspecified) | 12.5 µg/mL (≈ 29.7 µM) | 3.12 µg/mL (≈ 7.44 µM) | 3.12 µg/mL (≈ 7.44 µM) | 3.12 µg/mL (≈ 7.44 µM) | 100 µg/mL (≈ 238 µM) | Active |
| C/C(=N/OC(=O)c1ccc(F)cc1)N1N=C(c2ccc(Cl)cc2Cl)CC1c1ccc(C(F)(F)F)cc1 (stereo unspecified) | 25 µg/mL (≈ 46.4 µM) | 25 µg/mL (≈ 46.4 µM) | 50 µg/mL (≈ 92.9 µM) | 25 µg/mL (≈ 46.4 µM) |  | Active |
| C/C(=N/OC(=O)c1ccc(C(F)(F)F)cc1)N1N=C(c2ccc(Cl)cc2Cl)CC1c1ccccc1F (stereo unspecified) | 50 µg/mL (≈ 92.9 µM) | 12.5 µg/mL (≈ 23.2 µM) | 12.5 µg/mL (≈ 23.2 µM) | 12.5 µg/mL (≈ 23.2 µM) |  | Active |
| C/C(=N/OC(=O)c1ccc(F)cc1)N1N=C(c2ccc(Cl)cc2Cl)CC1c1ccccc1F (stereo unspecified) | 25 µg/mL (≈ 51.2 µM) | 25 µg/mL (≈ 51.2 µM) | 12.5 µg/mL (≈ 25.6 µM) | 25 µg/mL (≈ 51.2 µM) |  | Active |
| C/C(=N/OC(=O)c1ccc(C(F)(F)F)cc1)N1N=C(c2ccc(Cl)cc2Cl)CC1c1ccc(C(F)(F)F)cc1 (stereo unspecified) | 50 µg/mL (≈ 85 µM) | 25 µg/mL (≈ 42.5 µM) | 50 µg/mL (≈ 85 µM) | 50 µg/mL (≈ 85 µM) |  | Active |
| C/C(=N/OC(=O)/C=C/c1ccccc1)N1N=C(c2ccc(Cl)cc2Cl)CC1c1ccc(C(F)(F)F)cc1 (stereo unspecified) | 3.12 µg/mL (≈ 5.72 µM) | 1.56 µg/mL (≈ 2.86 µM) | 6.25 µg/mL (≈ 11.4 µM) | 12.5 µg/mL (≈ 22.9 µM) |  | Active |
| C/C(=N/OC(=O)c1ccccc1C)N1N=C(c2ccc(Cl)cc2Cl)CC1c1ccccc1F (stereo unspecified) | 50 µg/mL (≈ 103 µM) | 50 µg/mL (≈ 103 µM) | 50 µg/mL (≈ 103 µM) | 50 µg/mL (≈ 103 µM) |  | Active |
| COC1CC(c2ccccc2)=NN1/C(C)=N\OC(=O)/C=C/c1ccccc1 (stereo unspecified) | 3.12 µg/mL (≈ 8.6 µM) | 1.56 µg/mL (≈ 4.3 µM) | 12.5 µg/mL (≈ 34.4 µM) | 6.25 µg/mL (≈ 17.2 µM) |  |  |
| CCC(=O)O/N=C(/C)N1N=C(c2ccccc2)CC1OC (stereo unspecified) | 12.5 µg/mL (≈ 43.2 µM) | 12.5 µg/mL (≈ 43.2 µM) | 25 µg/mL (≈ 86.4 µM) | 12.5 µg/mL (≈ 43.2 µM) |  |  |

The next lines start with results.

| MIC (Pseudomonas fluorescens) | MIC (Bacillus subtilis) | MIC (Staphylococcus aureus) | MIC (Escherichia coli) | IC50 [1] | SMILES | Activity (Pseudomonas aeruginosa) |
| --- | --- | --- | --- | --- | --- | --- |
| 12.5 µg/mL (≈ 26.5 µM) | 12.5 µg/mL (≈ 26.5 µM) | 12.5 µg/mL (≈ 26.5 µM) | 12.5 µg/mL (≈ 26.5 µM) |  | CC1=NN(/C(C)=N\OC(=O)/C=C/c2ccccc2)C(c2ccc(OCc3ccc(F)cc3)cc2)C1 (stereo unspecified) | Active |
| 50 µg/mL (≈ 108 µM) | 50 µg/mL (≈ 108 µM) | 50 µg/mL (≈ 108 µM) | 50 µg/mL (≈ 108 µM) |  | CC1=NN(/C(C)=N\OC(=O)c2ccccc2F)C(c2ccccc2OCc2ccc(F)cc2)C1 (stereo unspecified) | Active |
| 12.5 µg/mL (≈ 23.2 µM) | 12.5 µg/mL (≈ 23.2 µM) | 50 µg/mL (≈ 92.9 µM) | 50 µg/mL (≈ 92.9 µM) |  | C/C(=N/OC(=O)c1ccccc1F)N1N=C(c2ccc(Cl)cc2Cl)CC1c1ccc(C(F)(F)F)cc1 (stereo unspecified) | Active |
| 50 µg/mL (≈ 97.2 µM) | 12.5 µg/mL (≈ 24.3 µM) | 12.5 µg/mL (≈ 24.3 µM) | 12.5 µg/mL (≈ 24.3 µM) |  | CC1=NN(/C(C)=N\OC(=O)c2ccc(Cl)cc2Cl)C(c2ccc(OCc3ccc(F)cc3)cc2)C1 (stereo unspecified) | Active |
| 50 µg/mL (≈ 108 µM) | 50 µg/mL (≈ 108 µM) | 50 µg/mL (≈ 108 µM) | 50 µg/mL (≈ 108 µM) |  | CC1=NN(/C(C)=N\OC(=O)c2ccc(F)cc2)C(c2ccc(OCc3ccc(F)cc3)cc2)C1 (stereo unspecified) | Active |
| 50 µg/mL (≈ 122 µM) | 50 µg/mL (≈ 122 µM) | 50 µg/mL (≈ 122 µM) | 50 µg/mL (≈ 122 µM) |  | CCCC(=O)O/N=C(/C)N1N=C(C)CC1c1ccccc1OCc1ccc(F)cc1 (stereo unspecified) | Active |
| 50 µg/mL (≈ 126 µM) | 50 µg/mL (≈ 126 µM) | 50 µg/mL (≈ 126 µM) | 50 µg/mL (≈ 126 µM) | > 125 µg/mL | CCC(=O)O/N=C(/C)N1N=C(C)CC1c1ccccc1OCc1ccc(F)cc1 (stereo unspecified) | Active |
| > 50 µg/mL | > 50 µg/mL | > 50 µg/mL | > 50 µg/mL |  | CC1=NN(/C(C)=N\OC(=O)c2ccc(Cl)cc2)C(c2ccc(OCc3ccc(F)cc3)cc2)C1 (stereo unspecified) | Active |
| 50 µg/mL (≈ 97.4 µM) | 50 µg/mL (≈ 97.4 µM) | 50 µg/mL (≈ 97.4 µM) | 50 µg/mL (≈ 97.4 µM) |  | CC1=NN(/C(C)=N\OC(=O)c2ccc(C(F)(F)F)cc2)C(c2ccccc2OCc2ccc(F)cc2)C1 (stereo unspecified) | Active |
| 12.5 µg/mL (≈ 28 µM) | 6.25 µg/mL (≈ 14 µM) | 6.25 µg/mL (≈ 14 µM) | 6.25 µg/mL (≈ 14 µM) | 4 µg/mL (≈ 8.96 µM) | CC1=NN(/C(C)=N\OC(=O)c2cccnc2)C(c2ccc(OCc3ccc(F)cc3)cc2)C1 (stereo unspecified) | Active |
| 50 µg/mL (≈ 104 µM) | 50 µg/mL (≈ 104 µM) | 12.5 µg/mL (≈ 26 µM) | 50 µg/mL (≈ 104 µM) |  | CC1=NN(/C(C)=N\OC(=O)c2ccccc2Cl)C(c2ccc(OCc3ccc(F)cc3)cc2)C1 (stereo unspecified) | Active |
| 25 µg/mL (≈ 53.9 µM) | 25 µg/mL (≈ 53.9 µM) | 50 µg/mL (≈ 108 µM) | 50 µg/mL (≈ 108 µM) |  | CC1=NN(/C(C)=N\OC(=O)c2ccccc2F)C(c2ccc(OCc3ccc(F)cc3)cc2)C1 (stereo unspecified) | Active |
